# Experimental data from different studies.
# Lines come from different studies, so protocols differ.
# EIF2AK4 S808G C-terminal kinase domain: eIF-2-alpha kinase GCN2, C-terminal kinase domain (EIF2AK4, Homo sapiens, UniProt Q9P2K8, S808G)
# EIF2AK4 S808G: eIF-2-alpha kinase GCN2 (EIF2AK4, Homo sapiens, UniProt Q9P2K8, S808G)
Compound,target,read-out,method,concentration,remaining binding [%]
O=C(O)[C@H]1[C@H](Cn2nnc3ccccc3c2=O)CC[C@@H]1C(=O)c1ccc(OCCC2CCOCC2)cc1,EIF2AK4 S808G C-terminal kinase domain,cell-free assay,competition with immobilised ligand,1 µM,55
O=C(c1ccc(Nc2ncc(Cl)c(-c3ccc(Cl)s3)n2)cc1)N1CCC(N2CCCC2)CC1,EIF2AK4 S808G C-terminal kinase domain,binding,competition with immobilised ligand,1 µM,0.25
COc1cnc(Nc2cccc(S(N)(=O)=O)c2)nc1N1CCN(c2ccccc2)CC1,EIF2AK4 S808G C-terminal kinase domain,binding,competition with immobilised ligand,1 µM,95
c1cnn2ncc(-c3ccnc(N4CCC45COC5)n3)c2c1,EIF2AK4 S808G,binding,,1 µM,100
CCC(=N\O)/C(C)=C/c1ccc(F)cc1,EIF2AK4 S808G C-terminal kinase domain,cell-free assay,competition with immobilised ligand,1 µM,70
N[C@H]1CCN(c2nccc(-c3cnn4ncccc34)n2)C1,EIF2AK4 S808G,binding,,1 µM,100
O=C(NC[C@@H]1[C@H]2CN(C(=O)OCc3cc(C(F)(F)F)cc(C(F)(F)F)c3)C[C@@H]12)c1ccc2[nH]nnc2c1,EIF2AK4 S808G C-terminal kinase domain,cell-free assay,competition with immobilised ligand,1 µM,84
COc1cnc(Nc2cccc(S(N)(=O)=O)c2)nc1N1CCN(c2ccccc2)C(=O)C1,EIF2AK4 S808G C-terminal kinase domain,binding,competition with immobilised ligand,1 µM,90
FC(F)(F)Oc1cccc(-c2cnc3ccc(-c4ccncc4)nn23)c1,EIF2AK4 S808G,binding,competition with immobilised ligand,5 µM,35
CC(=O)N1CCC(c2ccc(C(=O)NC3=NCCN3)cc2C(F)(F)F)CC1,EIF2AK4 S808G C-terminal kinase domain,cell-free assay,competition with immobilised ligand,1 µM,52
C[C@@H](c1ccc(-n2cnc3c(N)ncnc32)cc1)N1CCc2nn(C)c(Cc3ccccc3)c2C1=O,EIF2AK4 S808G C-terminal kinase domain,binding,competition with immobilised ligand,0.1 µM,98
O=C(NCCCN1CCOCC1)c1ccc(Nc2nccc(-c3cc4ccccc4s3)n2)cc1,EIF2AK4 S808G C-terminal kinase domain,binding,competition with immobilised ligand,1 µM,15
O=C(NCC1CCOCC1)c1n[nH]cc1NC(=O)c1c(F)cccc1F,EIF2AK4 S808G C-terminal kinase domain,binding,competition with immobilised ligand,1 µM,100
O=C(NCCCN1CCOCC1)c1ccc(Nc2ncc(Cl)c(-c3ccc(Cl)s3)n2)cc1,EIF2AK4 S808G C-terminal kinase domain,binding,competition with immobilised ligand,1 µM,0.35
Cc1cnn2ncc(-c3ccnc(N(C)C)n3)c2c1,EIF2AK4 S808G,binding,,1 µM,96
C[C@H](NC(=O)c1cnc2n1[C@](C)(Cc1ccc(C#N)cc1)C(=O)N2c1cc(Cl)c(F)c(Cl)c1)C(=O)NC1(c2ccccn2)CC1,EIF2AK4 S808G C-terminal kinase domain,cell-free assay,competition with immobilised ligand,1 µM,100
CN(C)c1ncc(F)c(-c2cnn3ncccc23)n1,EIF2AK4 S808G,binding,,1 µM,100
C[C@@H](c1cccc(C#N)c1)n1cc(Cl)cc(C(N)=O)c1=N,EIF2AK4 S808G C-terminal kinase domain,cell-free assay,competition with immobilised ligand,1 µM,50
CN(C)c1nccc(-c2cnc3ncccn23)n1,EIF2AK4 S808G,binding,,1 µM,99
CN1CCN(c2ccc(Nc3nccc(-c4ccccc4)n3)cc2C(F)(F)F)CC1,EIF2AK4 S808G,binding,,10 µM,0.2
O=C(NCc1ncc(C(F)(F)F)cc1Cl)c1ccc2c(c1)C1(CCS(=O)(=O)CC1)[C@@H](C1CC1)N2S(=O)(=O)c1ccc(F)cc1,EIF2AK4 S808G C-terminal kinase domain,cell-free assay,competition with immobilised ligand,1 µM,100
C[C@H]1CCN(c2nccc(-c3cnn4ncccc34)n2)C1,EIF2AK4 S808G,binding,,1 µM,100
